ChEMBL document CHEMBL5149984, “Discovery of HN37 as a Potent and Chemically Stable Antiepileptic Drug Candidate” (J Med Chem, 2021)

Key:
[1] = target: T1, Potassium voltage-gated channel subfamily KQT member 1 (Homo sapiens, UniProt P51787); assay: Agonist activity at human KCNQ1 channel expressed in CHO cells assessed as shift of half voltage of maximal activation at 10 uM by patch clamp method; assay type: cell-based
T1 sequence (P51787 whole entry): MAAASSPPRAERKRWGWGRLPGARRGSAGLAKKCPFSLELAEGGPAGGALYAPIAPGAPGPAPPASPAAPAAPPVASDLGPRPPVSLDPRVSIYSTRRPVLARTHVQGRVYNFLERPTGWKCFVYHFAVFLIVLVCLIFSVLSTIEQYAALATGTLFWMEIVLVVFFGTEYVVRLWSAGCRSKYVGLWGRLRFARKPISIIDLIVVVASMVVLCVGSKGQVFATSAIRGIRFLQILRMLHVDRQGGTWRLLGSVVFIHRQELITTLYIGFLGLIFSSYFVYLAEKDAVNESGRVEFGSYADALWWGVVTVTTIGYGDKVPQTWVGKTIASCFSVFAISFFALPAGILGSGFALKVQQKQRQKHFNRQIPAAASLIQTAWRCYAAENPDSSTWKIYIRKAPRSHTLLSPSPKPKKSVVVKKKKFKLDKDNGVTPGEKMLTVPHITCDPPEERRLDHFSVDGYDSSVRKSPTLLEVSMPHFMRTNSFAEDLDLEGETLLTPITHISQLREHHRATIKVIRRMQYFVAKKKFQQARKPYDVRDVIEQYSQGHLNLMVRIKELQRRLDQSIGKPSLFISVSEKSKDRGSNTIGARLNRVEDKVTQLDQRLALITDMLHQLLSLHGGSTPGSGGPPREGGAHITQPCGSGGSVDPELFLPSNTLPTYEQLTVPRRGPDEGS
Method in brief: (§1)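 Whole-cell patch clamp at room temperature on CHO cells (DMEM/F12, 10% FBS) transiently co-transfected with EGFP and hKCNQ1, rKCNQ2, rKCNQ3 A278T, hKCNQ4 or hKCNQ5; KCNQ2/3 at 1:1 cDNA ratio. Pipette solution 145 mM KCl, 5 mM MgATP, pH 7.3; bath 140 mM NaCl, 5 mM KCl, pH 7.4, under perfusion. V1/2 from Boltzmann fits; I/I0 is current amplitude with versus without compound; n = 4−6.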

Mus musculus = assay: Anticonvulsant activity in MES induced Kunming mouse model of seizure at 30 mg/kg, po after 1 hr; assay type: functional
Method in brief: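 MES test in male KM mice. Compounds freshly suspended in 0.5% CMC-Na and given by gavage at 20 mL/kg; 160 V stimulus through ear clips. Protection scored as absence of hindlimb tonic extension; time course at 0.25, 0.5, 1 and 2 h, otherwise tested at 1 h. ED50 from dose−response by nonlinear regression; Fisher's exact test versus vehicle.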

[2] = Neurotoxicity in po dosed Kunming mouse assessed as motor impairment after 1 hr by rotarod test; assay type: toxicity, organism-based; conditions: in vivo
Method in brief: (§2)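 Male KM mice dosed intragastrically with compound freshly suspended in 0.5% CMC-Na. Rotarod performance scored 1 h after dosing as the fraction of animals showing motor impairment. Fisher's exact test versus vehicle; TD50 from nonlinear dose−response fit.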

[3] = Cmax in Kunming mouse plasma at 5 mg/kg, po measured upto 24 hrs by LC-MS/MS method; assay type: ADME, organism-based; parameters: dose 5 mg/kg, time < 24 hrs, route po
Method in brief: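 KM male mice (18−24 g), fasted 12 h before and 2 h after dosing. HN37 given orally at 5 mg/kg in 5% DMSO/5% Tween 80/90% saline, or iv at 2 mg/kg after dilution in saline with 1% Tween 80; n = 3 per time point. Blood sampled 0.25–24 h (from 0.083 h after iv); whole brain taken after oral dosing. Plasma and brain extracted with acetonitrile, quantified by LC−MS/MS; AUC0−t by trapezoidal method.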

[4] = Tmax in Sprague-Dawley rat at 20 mg/kg, po measured upto 24 hrs by LC-MS/MS method; assay type: ADME, organism-based; conditions: in vivo
Method in brief: (§3)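 Male SD rats (180–220 g) dosed orally at 2, 6 and 20 mg/kg, handled like the mice: fasting, 5% DMSO/5% Tween 80/saline vehicle, acetonitrile extraction, LC-MS/MS of plasma. In a separate set at 6 mg/kg p.o., blood and brain were sampled together.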

[5] = Tmax in Sprague-Dawley rat blood at 6 mg/kg, po measured upto 24 hrs by LC-MS/MS method; assay type: ADME, organism-based; method in brief: as §3
[6] = AUC(0 to t) in Sprague-Dawley rat blood at 6 mg/kg, po measured upto 24 hrs by LC-MS/MS method; assay type: ADME, organism-based; parameters: time < 24 hrs, dose 6 mg/kg, route po
Method in brief: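 Separate experiment in male SD rats given 6 mg/kg orally; blood and brain concentrations measured concurrently. Samples extracted with acetonitrile (brain homogenized in 10 volumes acetonitrile and sonicated) and analysed by LC−MS/MS; AUC0−t by trapezoidal method.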

[7] = Metabolic stability in monkey liver microsomes assessed as intrinsic clearance; assay type: ADME, Macaca mulatta, Microsome; conditions: rhesus monkey, read-out: CLH
CYP2C8 = CYP2C8 (Homo sapiens, UniProt P10632); assay: Inhibition of human liver microsome CYP2C8 at 0.10 to 50 uM preincubated with NADPH for 0.5 hrs followed by substrate addition by LC-MS/MS method relative to control; assay type: ADME; conditions: liver microsomes, dose 0.1-50 µM
Chain of CYP2C8 (P10632 whole entry): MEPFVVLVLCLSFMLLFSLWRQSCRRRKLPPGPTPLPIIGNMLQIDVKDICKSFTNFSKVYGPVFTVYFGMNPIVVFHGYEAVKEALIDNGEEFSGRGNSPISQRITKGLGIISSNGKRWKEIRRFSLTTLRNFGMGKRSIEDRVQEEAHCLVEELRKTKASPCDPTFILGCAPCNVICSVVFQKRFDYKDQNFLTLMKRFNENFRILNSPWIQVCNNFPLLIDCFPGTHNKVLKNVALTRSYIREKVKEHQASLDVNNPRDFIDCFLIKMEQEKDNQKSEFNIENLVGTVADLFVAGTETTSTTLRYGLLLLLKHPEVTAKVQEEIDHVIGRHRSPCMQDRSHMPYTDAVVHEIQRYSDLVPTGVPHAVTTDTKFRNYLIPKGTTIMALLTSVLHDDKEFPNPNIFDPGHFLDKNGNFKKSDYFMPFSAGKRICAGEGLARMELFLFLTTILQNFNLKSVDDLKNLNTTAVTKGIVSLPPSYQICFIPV

CYP2D6 = CYP2D6 (Homo sapiens, UniProt P10635); assay: Inhibition of human liver microsome CYP2D6 at 0.10 to 50 uM preincubated with NADPH for 0.5 hrs followed by substrate addition by LC-MS/MS method relative to control; assay type: ADME; conditions: liver microsomes, dose 0.1-50 µM
Chain of CYP2D6 (P10635 whole entry): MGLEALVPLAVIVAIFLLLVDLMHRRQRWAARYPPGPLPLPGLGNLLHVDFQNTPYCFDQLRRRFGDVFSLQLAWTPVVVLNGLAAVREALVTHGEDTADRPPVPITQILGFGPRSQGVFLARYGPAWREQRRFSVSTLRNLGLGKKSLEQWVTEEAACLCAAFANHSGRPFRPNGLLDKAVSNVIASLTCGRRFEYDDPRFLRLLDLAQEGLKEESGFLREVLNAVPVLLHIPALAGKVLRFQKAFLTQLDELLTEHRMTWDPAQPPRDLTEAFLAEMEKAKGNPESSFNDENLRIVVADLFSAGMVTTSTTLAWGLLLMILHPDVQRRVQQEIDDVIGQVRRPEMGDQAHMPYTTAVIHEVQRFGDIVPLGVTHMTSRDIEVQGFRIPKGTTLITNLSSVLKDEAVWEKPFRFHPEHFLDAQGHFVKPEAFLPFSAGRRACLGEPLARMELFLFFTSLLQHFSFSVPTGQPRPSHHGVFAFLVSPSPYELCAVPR

Cytochrome P450 2C19 = Cytochrome P450 2C19 (Homo sapiens, UniProt P33261); assay: Time dependent inhibition of human liver microsome CYP2C19 preincubated for 0.5 hrs in presence or absence of NADPH followed by substrate addition by LC-MS/MS method; assay type: ADME, microsomes
Chain of Cytochrome P450 2C19 (P33261 whole entry): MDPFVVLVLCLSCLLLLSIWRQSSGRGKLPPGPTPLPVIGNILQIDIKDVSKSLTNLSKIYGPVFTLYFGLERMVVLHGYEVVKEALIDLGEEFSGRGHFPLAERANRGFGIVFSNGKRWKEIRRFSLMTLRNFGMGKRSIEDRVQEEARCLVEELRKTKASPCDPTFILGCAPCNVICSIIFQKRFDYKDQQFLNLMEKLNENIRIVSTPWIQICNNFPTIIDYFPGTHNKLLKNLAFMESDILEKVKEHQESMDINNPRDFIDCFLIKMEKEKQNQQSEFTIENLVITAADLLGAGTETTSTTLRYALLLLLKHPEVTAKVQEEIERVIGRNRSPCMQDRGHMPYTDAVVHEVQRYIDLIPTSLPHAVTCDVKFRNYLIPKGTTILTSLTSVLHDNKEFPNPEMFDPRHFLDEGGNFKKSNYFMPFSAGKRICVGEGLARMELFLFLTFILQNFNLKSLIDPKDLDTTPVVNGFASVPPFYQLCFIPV
Method in brief: (§4)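 Human liver microsomes preincubated 0.5 h with 0.10–50 μM test compound, with or without NADPH, then CYP-specific probe substrate added and incubation continued. Metabolite measured by LC-MS/MS; % activity remaining relative to no-compound control; IC50 fitted by Probit model. For CYP3A4, midazolam 1′-hydroxylation and testosterone 6β-hydroxylation were read separately.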

Cytochrome P450 2C8 = Cytochrome P450 2C8 (Homo sapiens, UniProt P10632); assay: Time dependent inhibition of human liver microsome CYP2C8 preincubated for 0.5 hrs in presence of NADPH followed by substrate addition by LC-MS/MS method; assay type: ADME, microsomes; method in brief: as §4
Chain of Cytochrome P450 2C8 (P10632 whole entry): as the sequence (P10632 whole entry) above

[8] = target: T1, Potassium voltage-gated channel subfamily KQT member 1; assay: Agonist activity at human KCNQ1 channel expressed in CHO cells assessed as shift of half voltage of maximal activation at 0.1 uM by patch clamp method; assay type: cell-based; method in brief: as §1
[9] = Neurotoxicity in Kunming mouse assessed as motor impairment rate at 150 mg/kg, po after 1 hr by rotarod test; assay type: toxicity, organism-based; conditions: in vivo; method in brief: as §2

Compound	Activity [1] [mV]	Activity (Mus musculus) [%]	TD50 at 1 h ([2]; Kunming) [mg/kg]	Activity ([2]; po, 1 h, DDE = dose-dependent effect)	Cmax [3] [ng/mL]	Tmax [4] [h]	Tmax [5] [min]	AUC(0-t) at 24 h [6] [ng·h/mL]	CLint scaled [7] [mL/min/kg]	inhibition at 0.5 h, up to 50 µM (CYP2C8) [%]	inhibition at 0.5 h, up to 50 µM (CYP2D6) [%]	IC50 (Cytochrome P450 2C19) [µM]	IC50 (Cytochrome P450 2C8) [µM]	Activity [8] [mV]	Activity [9] [%]
CCOC(=O)Nc1ccc(NCc2ccc(F)cc2)cc1N [EZOGABINE]	-8.03	60	188	Dde											
C#CCN(Cc1ccc(F)cc1)c1cc(C)c(NC(=O)OC)c(C)c1					134	3.67	15	533	112	< 25	< 25	> 50	35.2	-5.47	87.5
